Measured values from ChEMBL document CHEMBL1158900, “Synthesis and antimitotic/cytotoxic activity of hemiasterlin analogues” (J Nat Prod, 2003).

Key:
MCF7 [1] = assay: Cytotoxicity activity against human MCF7 cells expressing p53 mutant by MTT assay; assay type: functional, cell-based
Method in brief: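 Human mammary carcinoma MCF-7 cells carrying a dominant-negative mutant p53 tumour suppressor gene (MCF-7 mup53). Cytotoxicity was read out by MTT assay, and the value reported is the IC50 in nM.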

MCF7 [2] = assay: Antimitotic activity against human MCF7 cells expressing p53 mutant

Row | SMILES | IC50 (MCF7 [1]) | IC50 (MCF7 [2])
1 | CCOC(=O)/C(C)=C/[C@H](C(C)C)N(C)C(=O)[C@@H](NC(=O)[C@@H](NC)C(C)(C)c1ccccc1)C(C)(C)C | 7 nM | 1 nM
2 | CN[C@@H](Cc1ccccc1)C(=O)N[C@H](C(=O)N(C)[C@H](/C=C(\C)C(=O)O)C(C)C)C(C)(C)C | 4000 nM | 5000 nM
3 | CN[C@H](C(=O)N[C@H](C(=O)N[C@H](/C=C(\C)C(=O)O)C(C)C)C(C)(C)C)C(C)(C)c1ccccc1 | 15 nM | 20 nM
4 | CN[C@H](C(=O)N[C@H](C(=O)N(C)[C@H](/C=C(\C)C(=O)O)C(C)C)C(C)(C)C)C(C)(C)C | 6 nM | 6 nM
5 | CN[C@H](C(=O)N[C@H](C(=O)N[C@H](/C=C(\C)C(=O)O)C(C)C)C(C)(C)C)C(C)(C)c1cn(C)c2ccccc12 | 0.25 nM | 0.15 nM
6 | CN[C@H](C(=O)N[C@H](C(=O)N(C)[C@H](C)/C=C(\C)C(=O)O)C(C)(C)C)C(C)(C)c1cn(C)c2ccccc12 | 40 nM | 200 nM
7 | CN[C@H](C(=O)N[C@H](C(=O)N(C)[C@H](/C=C(\C)C(=O)OC)C(C)C)C(C)(C)C)C(C)(C)c1ccccc1 | 3 nM | 2 nM
8 | CN[C@H](C(=O)N[C@H](C(=O)N(C)[C@H](/C=C(\C)C(=O)O)C(C)C)C(C)(C)C)C(C)C | 150 nM | 120 nM
9 | CN[C@H](C(=O)N[C@H](C(=O)N[C@H](/C=C(\C)C(=O)O)C(C)C)C(C)(C)C)C(C)(C)C | 1600 nM | > 10000 nM
10 | CN[C@@H](C(=O)N[C@H](C(=O)N(C)[C@H](/C=C(\C)C(=O)O)C(C)C)C(C)(C)C)C(C)(C)c1ccccc1 | 25 nM | 10 nM
11 | CN[C@H](C(=O)N[C@H](C(=O)N(C)C/C=C(\C)C(=O)O)C(C)(C)C)C(C)(C)c1cn(C)c2ccccc12 | > 10000 nM | > 10000 nM
12 | CN[C@H](C(=O)N[C@H](C(=O)N(C)[C@H](CC(C)C(=O)O)C(C)C)C(C)(C)C)C(C)(C)c1cn(C)c2ccccc12 (stereo not given in full) | – | 2.5 nM
13 | CN[C@H](C(=O)N[C@H](C(=O)N(C)CCCC(=O)O)C(C)(C)C)C(C)(C)c1cn(C)c2ccccc12 | > 1000 nM | > 1000 nM
14 | C/C(=C\[C@H](C(C)C)N(C)C(=O)[C@@H](NC(=O)[C@@H](N)Cc1c[nH]c2ccccc12)C(C)(C)C)C(=O)O | 40 nM | 20 nM
15 | CN[C@H](C(=O)N[C@H](C(=O)N(C)[C@H](/C=C(\C)C(=O)O)C(C)C)C(C)C)C(C)(C)c1cn(C)c2ccccc12 | 0.8 nM | 0.5 nM
16 | CC[C@H](NC(=O)[C@@H](NC)C(C)(C)c1cn(C)c2ccccc12)C(=O)N(C)[C@H](/C=C(\C)C(=O)O)C(C)C | 0.8 nM | 0.5 nM

Row | SMILES | IC50 (MCF7 [1]) | IC50 (MCF7 [2])
17 | C/C(=C\[C@H](C(C)C)N(C)C(=O)[C@@H](NC(=O)[C@@H](N)C(C)(C)c1cn(C)c2ccccc12)C(C)(C)C)C(=O)O | 50 nM | 30 nM
18 | CN[C@@H](Cc1cn(C)c2ccccc12)C(=O)N[C@H](C(=O)N(C)C/C=C(\C)C(=O)O)C(C)(C)C | > 10000 nM | > 10000 nM
19 | C/C(=C\[C@H](C(C)C)N(C)C(=O)[C@@H](NC(=O)C(C)(C)C)C(C)(C)C)C(=O)O | > 10000 nM | > 10000 nM
20 | CN[C@H](C(=O)N[C@H](C(=O)N(C)[C@@H](/C=C(\C)C(=O)O)C(C)C)C(C)(C)C)C(C)(C)c1cn(C)c2ccccc12 | 30 nM | 10 nM
21 | CN[C@H](C(=O)N[C@H](C(=O)N(C)[C@@H](C)/C=C(\C)C(=O)O)C(C)(C)C)C(C)(C)c1cn(C)c2ccccc12 | 4 nM | 4 nM
22 | CN[C@@H](Cc1cn(C)c2ccccc12)C(=O)N[C@H](C(=O)N(C)[C@H](/C=C(\C)C(=O)O)C(C)C)C(C)(C)C | 60 nM | 300 nM
23 | CC(=O)N(C)[C@H](C(=O)N[C@H](C(=O)N(C)[C@H](/C=C(\C)C(=O)O)C(C)C)C(C)(C)C)C(C)(C)c1cn(C)c2ccccc12 | 300 nM | 300 nM
24 | CN[C@@H](Cc1cn(C)c2ccccc12)C(=O)N[C@H](C(=O)N(C)C(C)/C=C(\C)C(=O)O)C(C)(C)C (stereo not given in full) | 2500 nM | 1100 nM
25 | C/C(=C\[C@H](C(C)C)N(C)C(=O)[C@@H](NC(=O)[C@H](C(C)(C)c1cn(C)c2ccccc12)[N+](C)(C)C)C(C)(C)C)C(=O)O | > 1000 nM | > 1000 nM
26 | CN[C@H](C(=O)N[C@H](C(=O)N(C)[C@H](/C=C(\C)C(=O)N[C@@H](CCCNC(=N)N)C(=O)O)C(C)C)C(C)(C)C)C(C)(C)c1cn(C)c2ccccc12 [CRIAMIDES A] | 1000 nM | –
27 | CN[C@H](C(=O)N[C@H](C(=O)N(C)[C@H](/C=C(\C)C(=O)OC)C(C)C)C(C)(C)C)C(C)(C)c1cn(C)c2ccccc12 [HEMIASTERLIN METHYL ESTER] | 0.5 nM | 0.5 nM
28 | CN[C@H](C(=O)N[C@H](C(=O)N(C)[C@H](/C=C(\C)C(=O)O)C(C)C)C(C)(C)C)C(C)(C)c1c[nH]c2ccccc12 [HEMIASTERLINS A] | 2 nM | 2 nM
29 | CN[C@H](C(=O)N[C@H](C(=O)N(C)[C@H](/C=C(\C)C(=O)O)C(C)C)C(C)C)C(C)(C)c1c[nH]c2ccccc12 [HEMIASTERLINS B] | 7 nM | 200 nM
30 | CN[C@H](C(=O)N[C@H](C(=O)N(C)[C@H](/C=C(\C)C(=O)O)C(C)C)C(C)(C)C)C(C)(C)c1cn(C)c2ccccc12 [HEMIASTERLIN] | 0.3 nM | 0.3 nM
31 | CN[C@H](C(=O)N[C@H](C(=O)N(C)[C@H](/C=C(\C)C(=O)O)C(C)C)C(C)(C)C)C(C)(C)c1ccccc1 [TALTOBULIN] | 0.08 nM | 0.09 nM
